Active and inactive are the calls of the source. No cut-off for these calls is given here.
Key:
[1] = target: T1, Histone-lysine N-methyltransferase EHMT2 (Homo sapiens) (UniProt Q96KQ7); experiment: Inhibition of G9a in human A-375 cells overexpressing NICD assessed as reduction in AKT phosphorylation at 2 uM by Western blot analysis; assay type: cell-based
T1 sequence (whole entry): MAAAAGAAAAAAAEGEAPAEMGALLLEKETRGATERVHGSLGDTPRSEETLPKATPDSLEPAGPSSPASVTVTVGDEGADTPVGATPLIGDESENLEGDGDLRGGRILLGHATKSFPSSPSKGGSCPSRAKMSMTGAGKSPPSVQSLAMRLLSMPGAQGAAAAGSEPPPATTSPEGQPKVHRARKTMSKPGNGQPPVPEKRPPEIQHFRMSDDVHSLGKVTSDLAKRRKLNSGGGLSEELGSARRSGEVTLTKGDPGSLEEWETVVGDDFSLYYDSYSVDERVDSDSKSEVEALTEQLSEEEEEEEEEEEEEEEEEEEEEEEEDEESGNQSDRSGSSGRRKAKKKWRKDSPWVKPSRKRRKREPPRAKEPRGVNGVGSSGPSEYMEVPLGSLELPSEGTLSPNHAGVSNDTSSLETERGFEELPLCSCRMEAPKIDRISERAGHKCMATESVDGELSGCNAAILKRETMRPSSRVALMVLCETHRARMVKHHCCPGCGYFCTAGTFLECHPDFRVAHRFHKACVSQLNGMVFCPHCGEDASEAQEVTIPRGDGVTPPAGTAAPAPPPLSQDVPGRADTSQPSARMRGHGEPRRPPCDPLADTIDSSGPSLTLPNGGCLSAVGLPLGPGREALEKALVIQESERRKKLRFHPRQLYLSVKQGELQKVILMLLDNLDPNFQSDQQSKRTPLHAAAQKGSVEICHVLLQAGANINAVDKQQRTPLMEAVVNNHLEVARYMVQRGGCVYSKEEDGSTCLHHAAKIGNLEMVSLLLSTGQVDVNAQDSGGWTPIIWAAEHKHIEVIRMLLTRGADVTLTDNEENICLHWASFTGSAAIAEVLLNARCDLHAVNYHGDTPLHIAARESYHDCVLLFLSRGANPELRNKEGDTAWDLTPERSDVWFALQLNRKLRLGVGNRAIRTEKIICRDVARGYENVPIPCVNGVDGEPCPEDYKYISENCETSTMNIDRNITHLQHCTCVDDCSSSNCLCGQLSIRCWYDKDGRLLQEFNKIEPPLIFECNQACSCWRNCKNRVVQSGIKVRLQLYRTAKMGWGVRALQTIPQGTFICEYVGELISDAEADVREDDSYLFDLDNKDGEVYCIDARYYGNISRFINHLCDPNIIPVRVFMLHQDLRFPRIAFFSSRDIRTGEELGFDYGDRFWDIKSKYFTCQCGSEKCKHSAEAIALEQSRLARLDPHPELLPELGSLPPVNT

A-375 [2] = experiment: Induction of apoptosis in human A-375 cells overexpressing NICD assessed as increase in cleaved Caspase-3 expression at 2 uM by Western blot analysis; assay type: functional, cell-based
[3] = target: T1, Histone-lysine N-methyltransferase EHMT2 (Homo sapiens); experiment: Inhibition of G9a in human M14 cells assessed as decrease in Hes1 expression at 2 uM by Western blot analysis; assay type: cell-based
M14 [4] = experiment: Induction of apoptosis in human M14 cells assessed as late apoptotic cells at 2 uM by Annexin V-FITC/PI staining based flow cytometry (reference value: 3.10%); assay type: functional
A-375 [5] = experiment: Induction of apoptosis in human A-375 cells overexpressing NICD assessed as reduction in Bcl-2 expression at 2 uM by Western blot analysis; assay type: functional, cell-based
A-375 [6] = experiment: Induction of apoptosis in human A-375 cells assessed as live cells at 2 uM by Annexin V-FITC/PI staining based flow cytometry (reference value: 95.1%); assay type: functional
M14 [7] = experiment: Induction of apoptosis in human M14 cells overexpressing NCID assessed as late apoptotic cells by Annexin V-FITC/PI staining based flow cytometry (Rvb-3.10%); assay type: functional; details: dose 2 µM
M14 [8] = experiment: Induction of apoptosis in human M14 cells assessed as live cells at 2 uM by Annexin V-FITC/PI staining based flow cytometry (reference value: 95.1%); assay type: functional
M14 [9] = experiment: Induction of apoptosis in human M14 cells overexpressing NICD assessed as reduction in Bcl-2 expression at 2 uM by Western blot analysis; assay type: functional, cell-based
A-375 [10] = experiment: Antimigratory activity against human A-375 cells at 2 uM by transwell assay; assay type: functional, cell-based
How it was run: (§1)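 Transwell assay in M14 or A375 cells cultured in high-glucose DMEM with 10% FBS and penicillin/streptomycin; NICD overexpression plasmid transfected with Lipofectamine 2000. Invasion inserts coated with Matrigel diluted 1:6 in serum-free 1640 medium and set at 37 °C for 4 h; migration inserts uncoated, 5000 cells seeded. Control cells received DMSO. Migrated or invaded cells counted.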

M14 [11] = experiment: Antimigratory activity against human M14 cells overexpressing NICD at 2 uM by transwell assay; assay type: functional, cell-based; how it was run: as §1
[12] = Toxicity in human A-375 cells xenografted nude mouse assessed as change in body weight at 5 mg/kg, ip administered every other day for 10 days and measured during compound dosing; assay type: organism-based; details: in vivo, 240 h, time 10 day
How it was run: (§2)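 Male nude mice, 6 weeks old, were given A375 cells (2X 106) subcutaneously. After one week, animals with palpable xenografts were randomised into two groups: DMSO vehicle, or compound at 5 mg/kg i.p. every other day for 10 days. Tumour volume was measured, and body weight was monitored.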

M14 [13] = experiment: Antiinvasive activity against human M14 cells overexpressing NICD at 2 uM by transwell assay; assay type: functional, cell-based; how it was run: as §1
M14 [14] = experiment: Induction of apoptosis in human M14 cells assessed as increase in cleaved Caspase-3 expression at 2 uM by Western blot analysis; assay type: functional, cell-based
A-375 [15] = experiment: Induction of apoptosis in human A-375 cells overexpressing […] assessed as live cells by Annexin V-FITC/PI staining based flow cytometry (Rvb-95.1%); assay type: functional; details: dose 2 µM
[16] = target: T1, Histone-lysine N-methyltransferase EHMT2 (Homo sapiens); experiment: Inhibition of G9a in human A-375 cells assessed as decrease in Hes1 expression at 2 uM by Western blot analysis; assay type: cell-based
A-375 [17] = experiment: Induction of apoptosis in human A-375 cells assessed as early apoptotic cells at 2 uM by Annexin V-FITC/PI staining based flow cytometry (reference value: 0.43%); assay type: functional
A-375 [18] = experiment: Cytotoxicity against human A-375 cells assessed as reduction in cell viability by CCK-8 assay; assay type: functional, cell-based
How it was run: (§3)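 CCK8 proliferation assay. M14 or A375 cells, NICD plasmid-transfected where stated, were seeded at about 1000 cells per well, with 0.1% DMSO-treated cells as control. CCK8 reagent was added every 24 h and incubated 90 min at 37 °C, then OD read at 450 nm to build a proliferation curve. IC50 came from a dose-dependent viability series in A375.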

[19] = target: T1, Histone-lysine N-methyltransferase EHMT2 (Homo sapiens); experiment: Inhibition of G9a in human A-375 cells assessed as decrease in H3K9me2 expression at 2 uM by Western blot analysis; assay type: cell-based
[20] = target: T1, Histone-lysine N-methyltransferase EHMT2 (Homo sapiens); experiment: Inhibition of G9a in human M14 cells overexpressing NICD assessed as reduction in AKT phosphorylation at 2 uM by Western blot analysis; assay type: cell-based
A-375 [21] = experiment: Antiproliferative activity against human A-375 cells assessed as reduction in cell proliferation at 2 uM by CCK-8 assay; assay type: functional, cell-based; how it was run: as §3
A-375 [22] = experiment: Induction of apoptosis in human A-375 cells overexpressing […] assessed as necrotic cells by Annexin V-FITC/PI staining based flow cytometry (Rvb-1.34%); assay type: functional; details: dose 2 µM
M14 [23] = experiment: Antiproliferative activity against human M14 cells assessed as reduction in cell proliferation at 2 uM by CCK-8 assay; assay type: functional, cell-based; how it was run: as §3
[24] = target: T1, Histone-lysine N-methyltransferase EHMT2 (Homo sapiens); experiment: Inhibition of G9a in human M14 cells assessed as decrease in H3K9me2 expression at 2 uM by Western blot analysis; assay type: cell-based
A-375 [25] = experiment: Antitumor activity against human A-375 cells xenografted in nude mouse assessed as tumor growth inhibition at 5 mg/kg, ip administered every other day for 10 days measured post-last dose by caliper method; assay type: functional, organism-based; details: time 10.0 day; how it was run: as §2

inhibition [1]: inactive | inhibition [3]: Active | inhibition [16]: Active | inhibition [19]: Active | inhibition [20]: inactive | inhibition [24]: Active
SMILES: COc1cc2c(NC3CCN(C(C)C)CC3)nc(N3CCC(F)(F)CC3)nc2cc1OCCCN1CCCC1
Activity (A-375 [2]): inactive | Activity (M14 [4]): 5.17% | Activity (A-375 [5]): inactive | Activity (A-375 [6]): 89.8% | Activity (M14 [7]): 3.59% | Activity (M14 [8]): 89.8% | Activity (M14 [9]): inactive | Activity (A-375 [10]): Active | Activity (M14 [11]): inactive | Activity [12]: Non-Toxic | Activity (M14 [13]): inactive | Activity (M14 [14]): Active | Activity (A-375 [15]): 94.9% | Activity (A-375 [17]): 4.8% | Activity (A-375 [18]): Dose-Dependent Effect | IC50 (A-375 [18]): 3.06 µM | Activity (A-375 [21]): Active | Activity (A-375 [22]): 0.76% | Activity (M14 [23]): Active | TGI (A-375 [25]): Active

Reference: ChEMBL document CHEMBL5712912, “Abnormal overexpression of G9a in melanoma cells promotes cancer progression via upregulation of the Notch1 signaling pathway” (Aging (Albany NY), 2020)
